Measurements published in ChEMBL document CHEMBL1129477, “Structure-activity relationships of the quinolone antibacterials against mycobacteria: effect of structural changes at N-1 and C-7” (J Med Chem, 1996).
Values after ≈ are worked out from the molar mass of the structure shown.

How the values were obtained:
Format in all cases: functional
[1] = system: Staphylococcus aureus; assay: Anti-bacterial activity was tested against Gram-positive SA-13 bacterium
Procedure, shortened: (§1)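 Standard microtitration MIC determination (µg/mL) against four representative Gram-negative and Gram-positive bacterial strains.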

[2] = system: Streptococcus pyogenes; assay: Anti-bacterial activity tested against Gram-positive SP1-1 bacterium; procedure, shortened: as §1
[3] = system: Mycolicibacterium smegmatis; assay: Anti-bacterial activity tested against Mycobacterium smegmatis (ATCG 19420)
[4] = system: Escherichia coli; assay: Anti-bacterial activity was tested against Gram-negative EC-1 bacterium; procedure, shortened: as §1
[5] = system: Mycolicibacterium fortuitum; assay: Anti-bacterial activity tested against Mycobacterium fortuitum (ATCG 6841)
[6] = system: Pseudomonas aeruginosa; assay: Anti-bacterial activity tested against Gram-negative PA-7 bacterium; procedure, shortened: as §1

Compound	MIC [1]	MIC [2]	MIC [3]	MIC [4]	MIC [5]	MIC [6]
CCC1CN(c2cc3c(cc2F)c(=O)c(C(=O)O)cn3C2CC2)CCN1 (configuration not stated)	0.8 µg/mL (≈ 2.23 µM)	0.8 µg/mL (≈ 2.23 µM)	0.25 µg/mL (≈ 0.696 µM)	0.1 µg/mL (≈ 0.278 µM)	0.13 µg/mL (≈ 0.362 µM)	0.8 µg/mL (≈ 2.23 µM)
CC1CN(c2cc3c(cc2F)c(=O)c(C(=O)O)cn3C(C)C)CC(C)N1 (configuration not stated)	3.1 µg/mL (≈ 8.58 µM)	> 3.1 µg/mL	2 µg/mL (≈ 5.53 µM)	1.6 µg/mL (≈ 4.43 µM)	0.5 µg/mL (≈ 1.38 µM)	> 3.1 µg/mL
CCN1CCN(c2cc3c(cc2F)c(=O)c(C(=O)O)cn3CC)CC1	0.2 µg/mL (≈ 0.576 µM)	3.1 µg/mL (≈ 8.92 µM)	0.5 µg/mL (≈ 1.44 µM)	0.1 µg/mL (≈ 0.288 µM)	0.25 µg/mL (≈ 0.72 µM)	1.6 µg/mL (≈ 4.61 µM)
CCN1CCN(c2cc3c(cc2F)c(=O)c(C(=O)O)cn3C(C)C)CC1	3.1 µg/mL (≈ 8.58 µM)	> 3.1 µg/mL	4 µg/mL (≈ 11.1 µM)	1.6 µg/mL (≈ 4.43 µM)	1 µg/mL (≈ 2.77 µM)	> 3.1 µg/mL
CNCC1CCN(c2cc3c(cc2F)c(=O)c(C(=O)O)cn3C2CCC2)C1 (configuration not stated)	0.8 µg/mL (≈ 2.14 µM)	1.6 µg/mL (≈ 4.28 µM)	4 µg/mL (≈ 10.7 µM)	0.8 µg/mL (≈ 2.14 µM)	2 µg/mL (≈ 5.36 µM)	3.1 µg/mL (≈ 8.3 µM)
NC1CCN(c2cc3c(cc2F)c(=O)c(C(=O)O)cn3C2CCC2)C1 (configuration not stated)	3.1 µg/mL (≈ 8.98 µM)	1.6 µg/mL (≈ 4.63 µM)	1 µg/mL (≈ 2.9 µM)	0.4 µg/mL (≈ 1.16 µM)	1 µg/mL (≈ 2.9 µM)	1.6 µg/mL (≈ 4.63 µM)
C[C@@H]1CN(c2c(F)c(N)c3c(=O)c(C(=O)O)cn(C4CC4)c3c2F)C[C@H](C)N1 [SPARFLOXACIN]	0.05 µg/mL (≈ 0.127 µM)	0.1 µg/mL (≈ 0.255 µM)	0.13 µg/mL (≈ 0.331 µM)	0.025 µg/mL (≈ 0.0637 µM)	0.06 µg/mL (≈ 0.153 µM)	0.8 µg/mL (≈ 2.04 µM)
